Measurements from ChEMBL document CHEMBL1133476, “Nitrosothiol esters of diclofenac: synthesis and pharmacological characterization as gastrointestinal-sparing prodrugs” (J Med Chem, 2000).

Tests used:
Rattus norvegicus [1] = species: Rattus norvegicus; test: Gastric toxicity was measured in rats.; format: organism-based; settings: in vivo
Summary of the method: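 Male Sprague-Dawley rats (180-200 g), fasted 24 h with water ad libitum. Single gavage of 100 µmol/kg at 5 mL/kg in 0.5% methocel/5% or 50% PEG-400, 5-10 rats/group. Fasting continued for 18 h, then CO₂ euthanasia. Stomach lesions scored in mm; mean ± SEM.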

Mus musculus [2] = test: Level of plasma diclofenac in mice after oral administration of 20 umol/kg of prodrug; format: ADME, organism-based; settings: in vivo
Summary of the method: (§1)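 Male CD-1 mice, fasted overnight (≈17 h), given 20 µmol/kg orally by gavage as a suspension in 0.5% methocel/5% or 50% PEG-400. Ketamine/xylazine anesthesia, then cardiac-puncture heparinized blood at 30, 60 and 120 min, a separate group per time point. Plasma diclofenac measured by HPLC with UV detection against authentic standard, meclofenamic acid internal standard.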

[3] = Activity ratio is the percent inhibition in writhing test at 100 umol/kg, po to that of diclofenac at 100 umol/kg, po administration; format: functional
Summary of the method: (§2)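 Male CD-1 mice (20-25 g), fasted overnight (≈17 h) with water ad libitum. Oral gavage of 100 µmol/kg as a suspension in 0.5% methocel with 5% or 50% PEG-400, 2.5 mL/kg, at least 9 mice/group. PBQ 2 mg/kg ip at 1 h after dosing; writhes counted over 5 min, starting 5 min after PBQ. Read-out is % inhibition of writhing vs vehicle; ratio = % inhibition with the test article / % inhibition with diclofenac, both at 100 µmol/kg po.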

Mus musculus [4] = species: Mus musculus; test: Analgesic effect measured as % inhibition in PBQ-induced writhing test in mice.; format: functional; parameters: concentration or dose not given beside the values; summary of the method: as §2
Rattus norvegicus [5] = test: Antiinflammatory effect measured as % inhibition in carrageenan induced paw edema test in rat.; format: functional
Summary of the method: (§3)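 Male Sprague-Dawley rats (200-250 g), fasted overnight (≈17 h) with water ad libitum. Dosed 100 µmol/kg by gavage at 5 mL/kg in 0.5% methocel/5% or 50% PEG-400, at least 5 rats/group. At 1 h, 50 µL of 1% carrageenan injected subplantar into the right […] paw. Paw volume read by water displacement at 0 and 3 h. Result is % inhibition of the volume increase; ratio relative to diclofenac at the same dose.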

[6] = Activity ratio is the percent inhibition of paw volume increase at 100 umol/kg, po to that of diclofenac at 100 umol/kg, po administration; format: functional; summary of the method: as §3
Mus musculus [7] = test: Level of plasma diclofenac in mice after oral administration; format: ADME, organism-based; settings: in vivo; summary of the method: as §1

Row | SMILES | Concentration_Plasma (Mus musculus [2]) | Gastric lesion score (Rattus norvegicus [1]) | Ratio [3] | Inhibition (Mus musculus [4]) | other results
1 | O=C(Cc1ccccc1Nc1c(Cl)cccc1Cl)OCC1(S)CCCCC1 | – | 6.7 mm | – | – | –
2 | CN(CCCOC(=O)Cc1ccccc1Nc1c(Cl)cccc1Cl)CC1(S)CCCCC1 | – | 28.3 mm | – | – | –
3 | CN(CCOC(=O)Cc1ccccc1Nc1c(Cl)cccc1Cl)CC1(S)CCCCC1 | – | 10.2 mm | – | – | –
4 | CC(C)(COC(=O)Cc1ccccc1Nc1c(Cl)cccc1Cl)SN=O | 19.8 nM ml-1 | 0.7 mm | 0.4 | 32% | –
5 | CCC(CC)(COC(=O)Cc1ccccc1Nc1c(Cl)cccc1Cl)SN=O | 13.4 nM ml-1 | 0.4 mm | 1.1 | 95% | –
6 | O=C([O-])Cc1ccccc1Nc1c(Cl)cccc1Cl.[Na+] [DICLOFENAC SODIUM] | – | – | – | – | Concentration_Plasma (Mus musculus [7]): 23.9 nM ml-1
7 | O=C(O)Cc1ccccc1Nc1c(Cl)cccc1Cl [DICLOFENAC] | – | – | – | 84% | Inhibition (Rattus norvegicus [5]): 53%

Further lines, with some results ahead:

Row | Concentration_Plasma (Mus musculus [2]) | SMILES | Gastric lesion score (Rattus norvegicus [1]) | Ratio [3] | Inhibition (Mus musculus [4]) | other results
8 | 4.5 nM ml-1 | CCN(CCCOC(=O)Cc1ccccc1Nc1c(Cl)cccc1Cl)CC1(SN=O)CCCCC1 | – | – | – | –
9 | 5.9 nM ml-1 | CN(CCCCOC(=O)Cc1ccccc1Nc1c(Cl)cccc1Cl)CC1(SN=O)CCCCC1 | – | – | – | –
10 | 2.4 nM ml-1 | CN(CCCCCOC(=O)Cc1ccccc1Nc1c(Cl)cccc1Cl)CC1(SN=O)CCCCC1 | – | – | – | –
11 | 15.3 nM ml-1 | O=NSC1(COC(=O)Cc2ccccc2Nc2c(Cl)cccc2Cl)CCCCC1 | 2 mm | 0.7 | 58% | –
12 | 6.8 nM ml-1 | O=NSC1(CN(CCCOC(=O)Cc2ccccc2Nc2c(Cl)cccc2Cl)Cc2ccccc2)CCCCC1 | – | – | – | –
13 | 7.4 nM ml-1 | CN(CCCOC(=O)Cc1ccccc1Nc1c(Cl)cccc1Cl)CC1(SN=O)CCCCC1 | 0.7 mm | 0.6 | 53% | Inhibition (Rattus norvegicus [5]): 58%; Ratio [6]: 1.1
14 | 5.5 nM ml-1 | CN(CCOC(=O)Cc1ccccc1Nc1c(Cl)cccc1Cl)CC1(SN=O)CCCCC1 | 1.1 mM | 0.8 | 70% | Inhibition (Rattus norvegicus [5]): 55%; Ratio [6]: 1
